ChEMBL document CHEMBL2010768, “Optimization of Potent Inhibitors of P. falciparum Dihydroorotate Dehydrogenase for the Treatment of Malaria” (ACS Med Chem Lett, 2011)
Activity calls are given as the source filed them. The rule behind the calls is not given here.

Tests used:
[1] = Plasma protein binding in mouse by LC-MS/MS analysis; format: ADME, cell-free; details: read-out: PPB (converted)
Plasmodium falciparum [2] = test: Antimalarial activity against Plasmodium falciparum 3D70087/N9 infected in po dosed NOD-scid IL-2Rgamma-null mouse model compound administered bid for 4 to 7 days by FACS analysis; format: functional; details: 3D7 0087/N9, 4TO7, po
Summary of the method: (§1)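 Oral dosing in mouse malaria models. Efficacy is expressed as ED50, ED90 and ED99 in mg/kg/day.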

[3] = target: T1, Dihydroorotate dehydrogenase (Plasmodium falciparum, UniProt Q54A96); test: Inhibition of Plasmodium falciparum DHODH after 20 mins by 2,6-dichloroindophenol-reduction based assay
T1 sequence (Q54A96 whole entry): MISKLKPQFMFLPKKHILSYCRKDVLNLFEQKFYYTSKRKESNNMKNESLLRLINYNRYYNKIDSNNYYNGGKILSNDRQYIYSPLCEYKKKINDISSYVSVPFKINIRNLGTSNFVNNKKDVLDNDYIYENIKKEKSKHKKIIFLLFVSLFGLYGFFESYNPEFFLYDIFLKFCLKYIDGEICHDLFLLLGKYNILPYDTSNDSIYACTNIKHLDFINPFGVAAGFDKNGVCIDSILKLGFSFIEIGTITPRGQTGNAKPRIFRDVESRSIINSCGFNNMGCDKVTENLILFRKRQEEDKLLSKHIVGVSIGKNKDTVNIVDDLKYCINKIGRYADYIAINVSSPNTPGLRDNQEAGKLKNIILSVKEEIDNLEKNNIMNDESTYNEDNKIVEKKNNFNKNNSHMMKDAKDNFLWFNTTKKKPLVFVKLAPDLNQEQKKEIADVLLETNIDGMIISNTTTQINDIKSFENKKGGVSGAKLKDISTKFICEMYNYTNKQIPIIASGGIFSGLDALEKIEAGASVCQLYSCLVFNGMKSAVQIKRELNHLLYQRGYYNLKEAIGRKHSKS

[4] = Permeability of the compound by parallel artificial membrane permeation assay; format: ADME; details: PAMPA; read-out: permeability
Plasmodium berghei [5] = test: Inhibition of Plasmodium berghei DHODH after 20 mins by 2,6-dichloroindophenol-reduction based assay
[6] = Clearance in mouse liver microsomes by LC-MS/MS analysis; format: ADME, Microsome
Summary of the method: (§2)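 Liver microsome incubation. Predicted clearance is derived from a well-stirred model corrected for microsomal and protein binding.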

Salmonella typhimurium [7] = test: Mutagenic activity in S9-induced Salmonella typhimurium 100 up to 100 uM by Ames test; format: toxicity, organism-based; details: salmonella enterica subsp. enterica serovar typhimurium
Salmonella typhimurium [8] = test: Mutagenic activity in Salmonella typhimurium 1535 up to 100 uM by Ames test; format: toxicity, organism-based; details: salmonella enterica subsp. enterica serovar typhimurium
[9] = Plasma protein binding in human by LC-MS/MS analysis; format: ADME, cell-free; details: read-out: PPB (converted)
Cytochrome P450 3A4 = Cytochrome P450 3A4 (Homo sapiens, UniProt P08684); test: Inhibition of human CYP3A4 using midazolam as substrate after 5 mins by LC-MS/MS analysis; format: ADME
Sequence of Cytochrome P450 3A4 (P08684 whole entry): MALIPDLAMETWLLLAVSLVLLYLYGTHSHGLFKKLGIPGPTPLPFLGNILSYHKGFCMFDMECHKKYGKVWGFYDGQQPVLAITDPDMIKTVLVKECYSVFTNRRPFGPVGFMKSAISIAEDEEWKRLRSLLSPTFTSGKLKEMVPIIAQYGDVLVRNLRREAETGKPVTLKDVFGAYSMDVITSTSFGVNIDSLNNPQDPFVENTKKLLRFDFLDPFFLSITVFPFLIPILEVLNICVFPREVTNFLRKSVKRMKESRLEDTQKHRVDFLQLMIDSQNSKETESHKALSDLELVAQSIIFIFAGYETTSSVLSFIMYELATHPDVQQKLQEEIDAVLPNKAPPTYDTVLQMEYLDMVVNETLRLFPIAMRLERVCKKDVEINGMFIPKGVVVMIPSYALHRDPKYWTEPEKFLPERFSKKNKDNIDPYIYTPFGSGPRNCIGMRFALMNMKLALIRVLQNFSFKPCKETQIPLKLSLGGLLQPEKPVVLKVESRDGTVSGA

Canis familiaris [10] = test: AUC (0 to infinity) in dog at 3 mg/kg, po by LC-MS/MS analysis; format: ADME, organism-based, Canis lupus familiaris, Plasma; design: time infinity, dose 3 mg/kg, route oral; details: in vivo
Plasmodium vivax = test: Inhibition of Plasmodium vivax DHODH after 20 mins by 2,6-dichloroindophenol-reduction based assay
[11] = Clearance in human liver microsomes by LC-MS/MS analysis; format: ADME, Microsome; summary of the method: as §2
[12] = Unbound fraction in human plasma; format: ADME, cell-free
[13] = Half life in dog at 1 mg/kg, iv by LC-MS/MS analysis; format: ADME, organism-based, Canis lupus familiaris; design: dose 1 mg/kg, route intravenous; details: in vivo
[14] = Cmax in dog at 3 mg/kg, po by LC-MS/MS analysis; format: ADME, organism-based, Canis lupus familiaris; design: dose 3 mg/kg, route oral; details: in vivo
Cytochrome P450 1A2 = target: T2, Cytochrome P450 1A2 (Homo sapiens, UniProt P05177); test: Inhibition of human CYP1A2 using phenacetin as substrate after 10 mins by LC-MS/MS analysis; format: ADME
T2 sequence (P05177 whole entry): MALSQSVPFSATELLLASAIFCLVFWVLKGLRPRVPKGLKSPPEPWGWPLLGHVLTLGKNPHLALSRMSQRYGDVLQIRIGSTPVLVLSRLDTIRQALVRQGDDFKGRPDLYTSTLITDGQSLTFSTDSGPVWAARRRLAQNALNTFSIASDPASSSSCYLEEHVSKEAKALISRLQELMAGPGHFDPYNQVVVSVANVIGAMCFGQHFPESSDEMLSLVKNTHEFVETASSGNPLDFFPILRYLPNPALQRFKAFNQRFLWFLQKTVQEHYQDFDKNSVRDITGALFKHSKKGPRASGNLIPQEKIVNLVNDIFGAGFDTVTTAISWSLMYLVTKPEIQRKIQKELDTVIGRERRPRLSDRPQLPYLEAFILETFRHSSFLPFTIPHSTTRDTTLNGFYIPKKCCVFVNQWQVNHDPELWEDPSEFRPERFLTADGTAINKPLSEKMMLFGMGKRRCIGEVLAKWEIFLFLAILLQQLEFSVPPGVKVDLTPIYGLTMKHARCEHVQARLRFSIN

Cytochrome P450 2C9 = Cytochrome P450 2C9 (Homo sapiens, UniProt P11712); test: Inhibition of human CYP2C9 using diclofenac as substrate after 10 mins by LC-MS/MS analysis; format: ADME
Sequence of Cytochrome P450 2C9 (P11712 whole entry): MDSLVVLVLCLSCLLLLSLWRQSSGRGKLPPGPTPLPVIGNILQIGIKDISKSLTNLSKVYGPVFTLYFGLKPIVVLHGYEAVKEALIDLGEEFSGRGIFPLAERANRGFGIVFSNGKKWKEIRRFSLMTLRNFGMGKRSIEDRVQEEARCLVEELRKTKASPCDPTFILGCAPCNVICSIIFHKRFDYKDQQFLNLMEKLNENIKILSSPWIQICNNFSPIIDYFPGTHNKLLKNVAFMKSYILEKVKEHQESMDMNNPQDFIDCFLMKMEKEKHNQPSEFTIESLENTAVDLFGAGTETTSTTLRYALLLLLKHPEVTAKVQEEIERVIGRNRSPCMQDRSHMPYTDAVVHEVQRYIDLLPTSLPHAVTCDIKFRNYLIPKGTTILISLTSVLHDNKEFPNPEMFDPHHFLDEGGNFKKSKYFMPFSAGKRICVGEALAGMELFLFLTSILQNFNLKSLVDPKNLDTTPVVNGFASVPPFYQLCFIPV

Salmonella typhimurium [15] = test: Mutagenic activity in Salmonella typhimurium TA98 up to 100 uM by Ames test; format: toxicity, organism-based; details: salmonella enterica subsp. enterica serovar typhimurium
Canis familiaris [16] = test: AUC (0 to infinity) in dog at 1 mg/kg, iv by LC-MS/MS analysis; format: ADME, organism-based, Canis lupus familiaris, Plasma; design: dose 1 mg/kg, route intravenous, time infinity; details: in vivo
[17] = Plasma protein binding in rat by LC-MS/MS analysis; format: ADME, cell-free; details: read-out: PPB (converted)
Plasmodium falciparum [18] = test: Antiplasmodial activity against Plasmodium falciparum Dd2 infected in […] after 72 hrs by SYBR green assay; format: functional, organism-based; details: Dd2, 72 h
Salmonella typhimurium [19] = test: Mutagenic activity in Salmonella typhimurium 100 up to 100 uM by Ames test; format: toxicity, organism-based; details: salmonella enterica subsp. enterica serovar typhimurium
Plasmodium berghei [20] = test: Antimalarial activity against Plasmodium berghei ANKA infected in orally dosed mouse model compound administered at 9 hrs post-infection on first day followed by bid for subsequent 3 days; format: functional; details: po; summary of the method: as §1
[21] = Cmax in rat at 50 to 600 mg/kg, po qd for 7 days measured after 7 days washout period; format: ADME, organism-based; design: dose 50-600 mg/kg, route oral; details: in vivo
Summary of the method: (§3)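 Rats dosed orally once daily for 7 days at 0 (control), 50, 150, 450 and 600 mg/kg, then a 7-day washout. NOAEL determined, with Cmax and AUC reported at that exposure.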

[22] = Half life in rat at 1 mg/kg, iv by LC-MS/MS analysis; format: ADME, organism-based; design: dose 1 mg/kg, route intravenous; details: in vivo
[23] = AUC (0 to infinity) in rat at 1 mg/kg, iv by LC-MS/MS analysis; format: ADME, organism-based; design: time infinity, dose 1 mg/kg, route intravenous; details: plasma
Cytochrome P450 2D6 = Cytochrome P450 2D6 (Homo sapiens, UniProt P10635); test: Inhibition of human CYP2D6 using bufuralol as substrate after 10 mins by LC-MS/MS analysis; format: ADME
Sequence of Cytochrome P450 2D6 (P10635 whole entry): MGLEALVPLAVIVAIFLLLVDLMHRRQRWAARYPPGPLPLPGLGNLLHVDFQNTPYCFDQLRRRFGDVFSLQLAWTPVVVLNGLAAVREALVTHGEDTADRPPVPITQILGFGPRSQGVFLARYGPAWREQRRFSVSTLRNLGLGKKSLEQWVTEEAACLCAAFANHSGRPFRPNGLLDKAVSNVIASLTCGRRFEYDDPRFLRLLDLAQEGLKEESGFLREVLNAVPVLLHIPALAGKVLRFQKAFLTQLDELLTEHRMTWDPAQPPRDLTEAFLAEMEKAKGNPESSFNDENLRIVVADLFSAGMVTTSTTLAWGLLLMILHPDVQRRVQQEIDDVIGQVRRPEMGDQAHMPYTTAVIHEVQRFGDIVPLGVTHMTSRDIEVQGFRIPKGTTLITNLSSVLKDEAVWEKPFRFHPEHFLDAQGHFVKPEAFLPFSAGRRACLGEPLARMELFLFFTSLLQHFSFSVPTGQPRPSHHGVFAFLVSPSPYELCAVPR

[24] = Volume of distribution at steady state in rat at 1 mg/kg, iv by LC-MS/MS analysis; format: ADME, organism-based; design: dose 1 mg/kg, route intravenous; details: in vivo, read-out: Vdss
[25] = Cmax in rat at 3 mg/kg, po by LC-MS/MS analysis; format: ADME, organism-based; design: dose 3 mg/kg, route oral; details: in vivo
[26] = Toxicity in po dosed rat administered qd for 7 days measured after 7 days washout period; format: organism-based; details: in vivo; summary of the method: as §3
Salmonella typhimurium [27] = test: Mutagenic activity in S9-induced Salmonella typhimurium 1535 up to 100 uM by Ames test; format: toxicity, organism-based; details: salmonella enterica subsp. enterica serovar typhimurium
Plasmodium falciparum [28] = test: Antiplasmodial activity against Plasmodium falciparum 3D7 infected in […] after 72 hrs by SYBR green assay; format: functional, organism-based; details: 3D7, 72 h
[29] = Oral bioavailability in rat at 3 mg/kg by LC-MS/MS analysis; format: ADME, organism-based; details: in vivo
[30] = Clearance in rat at 1 mg/kg, iv by LC-MS/MS analysis; format: ADME, organism-based; design: dose 1 mg/kg, route intravenous; details: in vivo
[31] = Clearance in dog at 1 mg/kg, iv by LC-MS/MS analysis; format: ADME, organism-based, Canis lupus familiaris; design: dose 1 mg/kg, route intravenous; details: in vivo
Cytochrome P450 2C19 = Cytochrome P450 2C19 (Homo sapiens, UniProt P33261); test: Inhibition of human CYP2C19 using S-mephenytoin as substrate after 45 mins by LC-MS/MS analysis; format: ADME
Sequence of Cytochrome P450 2C19 (P33261 whole entry): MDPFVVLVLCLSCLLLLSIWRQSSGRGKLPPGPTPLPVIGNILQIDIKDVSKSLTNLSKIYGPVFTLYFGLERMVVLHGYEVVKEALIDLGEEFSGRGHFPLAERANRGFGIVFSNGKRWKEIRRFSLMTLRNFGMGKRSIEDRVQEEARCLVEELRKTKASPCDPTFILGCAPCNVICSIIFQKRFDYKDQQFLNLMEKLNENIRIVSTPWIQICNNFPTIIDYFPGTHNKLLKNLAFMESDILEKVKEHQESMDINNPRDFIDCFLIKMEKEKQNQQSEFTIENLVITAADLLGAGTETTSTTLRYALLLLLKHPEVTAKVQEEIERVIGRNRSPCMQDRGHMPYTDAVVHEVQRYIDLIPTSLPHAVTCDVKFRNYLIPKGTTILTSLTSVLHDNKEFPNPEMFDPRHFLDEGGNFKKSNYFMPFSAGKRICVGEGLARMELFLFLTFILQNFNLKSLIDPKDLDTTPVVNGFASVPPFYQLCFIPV

[32] = Volume of distribution at steady state in dog at 1 mg/kg, iv by LC-MS/MS analysis; format: ADME, organism-based, Canis lupus familiaris; design: dose 1 mg/kg, route intravenous; details: in vivo, read-out: Vdss
Salmonella typhimurium [33] = test: Mutagenic activity in S9-induced Salmonella typhimurium TA98 up to 100 uM by Ames test; format: toxicity, organism-based; details: salmonella enterica subsp. enterica serovar typhimurium
Canis familiaris [34] = test: Oral bioavailability in dog at 3 mg/kg by LC-MS/MS analysis; format: ADME, organism-based, Canis lupus familiaris; details: in vivo
[35] = AUC (0 to infinity) in rat at 3 mg/kg, po by LC-MS/MS analysis; format: ADME, organism-based; design: time infinity, dose 3 mg/kg, route oral; details: plasma
[36] = Plasma protein binding in dog by LC-MS/MS analysis; format: ADME, cell-free, Canis lupus familiaris; details: read-out: PPB (converted)
[37] = AUC in rat at 50 to 600 mg/kg, po qd for 7 days measured after 7 days washout period; format: ADME, organism-based; design: dose 50-600 mg/kg, route oral; details: plasma; summary of the method: as §3

Cc1nc2c(C#N)cccc2n1-c1ccc(C(=O)NC2CC2)s1
fraction unbound [1]: 0.182 | ED50 (Plasmodium falciparum [2]): 13 mg/kg/day | ED90 (Plasmodium falciparum [2]): 27 mg/kg/day | ED99 (Plasmodium falciparum [2]): 60 mg/kg/day | IC50 [3]: 40 nM | Papp [4]: 49 ×10⁻⁶ cm/s | inhibition (Plasmodium berghei [5]): Active | CLhep predicted [6]: 26 mL/min/kg | Activity (Salmonella typhimurium [7]): Non-toxic | Activity (Salmonella typhimurium [8]): Non-toxic | fraction unbound [9]: 0.112 | IC50 (Cytochrome P450 3A4): > 10000 nM | AUC (Canis familiaris [10]): 359 ng·h/mL | inhibition (Plasmodium vivax): Active | CLhep predicted [11]: < 4 mL/min/kg | fraction unbound [12]: 0.11 | half-life [13]: 31.2 min | Cmax [14]: 1110 ng/mL | IC50 (Cytochrome P450 1A2): > 10000 nM | IC50 (Cytochrome P450 2C9): > 10000 nM | Activity (Salmonella typhimurium [15]): Non-toxic | AUC (Canis familiaris [16]): 1500 ng·h/mL | fraction unbound [17]: 0.22 | IC50 (Plasmodium falciparum [18]): 10 nM | Activity (Salmonella typhimurium [19]): Non-toxic | ED50 (Plasmodium berghei [20]): 13 mg/kg/day | ED90 (Plasmodium berghei [20]): 28 mg/kg/day | ED99 (Plasmodium berghei [20]): 62 mg/kg/day | Cmax [21]: 29000 ng/mL | half-life [22]: 51 min | AUC(0-inf) [23]: 703 ng·h/mL | IC50 (Cytochrome P450 2D6): > 10000 nM | Vd [24]: 0.995 L/kg | Cmax [25]: 618 ng/mL | NOAEL at 168 h [26]: > 600 mg/kg | Activity (Salmonella typhimurium [27]): Non-toxic | IC50 (Plasmodium falciparum [28]): 7 nM | bioavailability [29]: 49% | clearance [30]: 24 mL/min/kg | clearance [31]: 6.7 mL/min/kg | IC50 (Cytochrome P450 2C19): > 10000 nM | Vd [32]: 0.279 L/kg | Activity (Salmonella typhimurium [33]): Non-toxic | F (Canis familiaris [34]): 19% | AUC(0-inf) [35]: 1040 ng·h/mL | fraction unbound [36]: 0.312 | AUC at 168 h [37]: 328000 ng·h/mL
